From PubChem
The list is not random: actives were taken first. Their share in the collection is about 2.3%.
TRPC6 inhibitor – inhibitors of mouse TRPC6 channel | Q61143 | HEK293-TRPC6, membrane potential dye, ACh-evoked depolarization; stronger effect = lower value | B-score at 10 µM | actives 1.1% (n = 310,000);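 active = B-score under library mean minus 3 SD, initial fluorescence not abnormally high, positive integrated signal ratio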;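 also: B-score derived from integrated fluorescence ratio over the kinetic read; more negative B-score means stronger inhibition of depolarization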
Target sequence (Q61143 whole entry, looked up): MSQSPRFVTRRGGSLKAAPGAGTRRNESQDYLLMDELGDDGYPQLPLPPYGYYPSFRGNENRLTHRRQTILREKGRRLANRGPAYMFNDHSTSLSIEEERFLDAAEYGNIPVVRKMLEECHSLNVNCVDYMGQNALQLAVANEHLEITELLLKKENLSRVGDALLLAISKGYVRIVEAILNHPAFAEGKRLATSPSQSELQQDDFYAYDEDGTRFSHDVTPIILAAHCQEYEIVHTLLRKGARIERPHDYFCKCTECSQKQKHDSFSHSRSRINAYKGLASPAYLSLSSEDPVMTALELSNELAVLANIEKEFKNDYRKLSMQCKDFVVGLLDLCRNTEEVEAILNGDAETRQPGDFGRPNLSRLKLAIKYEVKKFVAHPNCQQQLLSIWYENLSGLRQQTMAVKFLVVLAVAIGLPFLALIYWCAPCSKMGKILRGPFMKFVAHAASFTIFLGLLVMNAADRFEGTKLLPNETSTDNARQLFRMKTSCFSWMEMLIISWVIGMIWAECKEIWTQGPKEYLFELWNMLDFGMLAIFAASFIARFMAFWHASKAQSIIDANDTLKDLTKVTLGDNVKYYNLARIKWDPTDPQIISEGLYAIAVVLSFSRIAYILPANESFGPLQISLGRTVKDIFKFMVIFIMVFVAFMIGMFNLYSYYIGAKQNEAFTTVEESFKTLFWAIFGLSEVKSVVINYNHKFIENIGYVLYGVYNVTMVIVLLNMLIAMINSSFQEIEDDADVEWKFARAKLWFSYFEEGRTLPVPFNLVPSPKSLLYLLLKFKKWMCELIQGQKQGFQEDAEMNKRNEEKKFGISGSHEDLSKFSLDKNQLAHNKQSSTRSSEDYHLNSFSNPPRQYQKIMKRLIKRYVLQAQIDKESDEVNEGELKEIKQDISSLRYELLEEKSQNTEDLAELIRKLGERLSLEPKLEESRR
TRPC4 potent – TRPC4 (mouse) allosteric potentiation | Q9QUQ5 | HEK293 TRPC4beta/mu-opioid, DAMGO EC20, Fluo-4 Ca2+ flux; stronger effect = higher value | B-score at 10 µM | actives 0.42% (n = 310,000) | AID 2227;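 active = B-score of calcium response area above 5 SD of library B-scores, with initial fluorescence ratio within 5 SD of library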
TRPC6 act – activators of mouse TRPC6 channel; Q61143; HEK293-TRPC6 membrane potential dye fluorescence; stronger effect = higher value; B-score at 10 µM; actives 0.13% (n = 310,000); AID 2550;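 active = B-score of the integrated fluorescence ratio above library mean plus 3 SD, and starting fluorescence ratio within library mean plus 5 SD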;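 also: higher score means more depolarization so channel activation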
TRPC4 inh – inhibitors of mouse TRPC4 channel. actives 0.39% (n = 300,000). Q9QUQ5. AID 2247. B-score at 10 µM. HEK293 TRPC4beta/mu-opioid, DAMGO-evoked Fluo4 calcium flux; stronger effect = lower value;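 active = B-score over 3 SD under the library average, no early fluorescence shift, positive overall ratio signal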
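Signal: kinetic Fluo4 fluorescence imaging of calcium influx. Material: stable TRPC4beta/mu-opioid receptor HEK293 cells. Probe or stimulus: DAMGO in two steps, submaximal then maximal.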
TRPC4 agonist – opens the mouse TRPC4 cation channel | HEK293 TRPC4beta/mu-opioid, Fluo4 calcium fluorescence; stronger effect = higher value | B-score at 10 µM | actives 0.49% (n = 310,000) | AID 2237;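 active = B-score above 5 SD of library B-scores, and initial fluorescence ratio not above library mean plus 5 SD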;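 also: positive B-score marks a calcium rise read as TRPC4 activation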
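Technique: kinetic Fluo4 calcium fluorescence; Test system: TRPC4beta and mu-opioid receptor HEK293 stable cells; Measure: B-scored integrated calcium fluorescence ratio; Benchmarks: low control buffer alone, high control maximal DAMGO; Schedule: 45 min room-temperature Fluo4 loading, 110 s read.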
TRPC4 sel inh 2 – second check of whether TRPC6 inhibitors also affect mouse TRPC4 | shares compounds with TRPC6 inhibitor | HEK293 TRPC4/MOR, membrane potential dye fluorescence; channel activated by saturating DAMGO dose | inhibition, % at 10 µM | actives 42% (n = 920) | AID 2776;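 active = compounds whose fluorescence signal differed from control wells by over 3 SD, either direction, in both duplicate plates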
TRPC4 spec – tests whether TRPC6 inhibitors also affect mouse TRPC4 | activity change, negative = inhibition, % at 10 µM | HEK293 TRPC4/mu-opioid, membrane potential fluorescence | actives 61% (n = 920) | shares compounds with TRPC6 inhibitor;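 active = rise or fall in signal beyond 3 SD of buffer-only wells in both replicate plates, either sign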;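 also: integrated kinetic ratio of fluorescence range over baseline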
HEK293 MPD ctr 2-1 – parental HEK293 nonspecific activity of TRPC6 inhibitors, second screen; shares compounds with TRPC6 inhibitor; parental HEK293 membrane potential dye fluorescence; maximal acetylcholine challenge after compound addition; signal change vs control, % at 10 µM; actives 31% (n = 920);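 active = membrane potential signal moving either way by over 3 SD of the maximum-effect control, in both duplicate plates, meaning non-specific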
HEK293 MPD ctr-1 – checks TRPC6 inhibitor effects in parental HEK293 cells | shares compounds with TRPC6 inhibitor | parental HEK293 membrane potential dye fluorescence | membrane potential signal change, % at 10 µM | actives 60% (n = 920) | AID 2780;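 active = membrane potential signal shifting up or down by more than 3 SD of buffer-only wells, on both duplicate plates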
HEK293 MPD ctr-2 – parental HEK293 nonspecific activity of TRPC6 modulators | shares compounds with TRPC6 inhibitor | membrane potential dye fluorescence | membrane potential signal change, % at 10 µM | actives 51% (n = 2,400);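 active = membrane potential signal moves up or down beyond 5 SD from buffer-only wells, on both duplicate plates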
HEK293 MPD ctr 2-2 – parental HEK293 nonspecific activity of TRPC6 modulators, second screen. actives 14% (n = 2,400). membrane potential dye fluorescence; after compound, maximal acetylcholine stimulation. shares compounds with TRPC6 inhibitor. inhibition, % at 10 µM. AID 488926;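 active = membrane potential signal drops by more than 5 SD from the mean control signal, in both duplicate plates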
TRPC4/MOR mod – tests whether TRPC6 modulators also affect mouse TRPC4; shares compounds with TRPC6 inhibitor; HEK293 TRPC4/mu-opioid, membrane potential fluorescence; percent change from control (negative = decrease, positive = increase), % at 10 µM; actives 69% (n = 2,400);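 active = membrane potential signal moved up or down beyond 5 SD of buffer control wells, in both duplicate plates, actives on both sides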
TRPC4/MOR inh 2 – mouse TRPC4 off-target activity of TRPC6 modulators, second screen; shares compounds with TRPC6 inhibitor; HEK293 TRPC4/mu-opioid, membrane potential dye fluorescence; stimulated with maximal-effect DAMGO; inhibition, % at 10 µM; actives 55% (n = 2,400); AID 488928;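 active = drop in membrane potential signal beyond 5 SD of the control wells in both duplicate plates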;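 also: TRPC4 counter screen for TRPC6 hits run under conditions tuned for TRPC6 not TRPC4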
TRPC6 inh conf – mouse TRPC6 inhibitor confirmation; shares compounds with TRPC6 inhibitor; HEK293-TRPC6, membrane potential dye, ACh-evoked depolarization; inhibition, % at 10 µM; actives 43% (n = 3,300); AID 488960;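 active = fluorescence ratio falls more than 5 SD below the full-stimulation control mean, in both duplicate runs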;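 also: integrated fluorescence ratio of peak minus minimum over baseline after agonist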
TRPC6 act confirm – confirmation of mouse TRPC6 activators. AID 488961. shares compounds with TRPC6 inhibitor. HEK293-TRPC6 membrane potential dye fluorescence, FDSS. activation, % at 10 µM. actives 11% (n = 2,800);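 active = ratio signal rise beyond 5 SD above unstimulated control wells' mean, seen in both duplicate runs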
Hits are given with their value; 0 = inactive; - = no result given; + = active, no number; ! = not confirmed by another sample.

SMILES	TRPC6 inhibitor	TRPC4 potent	TRPC6 act	TRPC4 inh	TRPC4 agonist	HEK293 MPD ctr-2	HEK293 MPD ctr 2-2	TRPC4/MOR mod	TRPC4/MOR inh 2	TRPC6 inh conf	TRPC6 act confirm	others
CCOC(=O)CSc1nc2sc3c(c2c(=O)n1C1CCCCC1)CCN(C)C3	-5.6	0	0	0	0	0	0	8.0%	46%	0	0
CCc1ccc(C(=O)NNC(=S)Nc2ccc(S(N)(=O)=O)cc2)s1	0	0	0	0	0	-	-	-	-	-	-
COc1cc(Br)cc2cc(C(=O)OC3CCN(C)CC3)c(=O)oc12	-12	0	0	0	0	-	-	-	-	0	0	TRPC4 sel inh 2=72%;TRPC4 spec=-25%;HEK293 MPD ctr 2-1=0;HEK293 MPD ctr-1=-472%
CCOc1ccc(N(Cc2ccccc2F)C2=NC3CS(=O)(=O)CC3S2)cc1 (stereo not given)	0	0	0	0	0	-	-	-	-	-	-
CC(=O)c1cccc(NC(=O)c2cc3nc(C)cc(C)n3n2)c1	-5.1	0	0	0	0	0	0	0	0	0	0
CCC(C)(C(=O)NC1CCCC1)N(Cc1cccs1)C(=O)c1ccccn1 (stereo not given)	0	0	0	0	0	-	-	-	-	-	-
C=CCn1c2ccccc2c2nnc(SCCN3CCCCC3)nc21	-8.6	0	0	0	0	-	-	-	-	0	0	TRPC4 sel inh 2=73%;TRPC4 spec=-14%;HEK293 MPD ctr 2-1=0;HEK293 MPD ctr-1=-154%
Cc1ccn2cc(CNS(=O)(=O)c3ccc4ccccc4c3)nc2c1	0	0	0	0	0	-	-	-	-	-	-
CCCn1cc(C(=O)OCC)c(=O)c2cc(F)c(F)cc21	0	0	0	0	0	-	-	-	-	-	-
CCOc1ccc(-n2nc3c(Cl)nnc(C)c3c2C)cc1	-6.7	0	0	0	0	0	0	0	0	0	0
O=C(O)Cn1c(O)c(C=Nc2ccccc2)sc1=S	-12!	0	0	0	0	-	-	-	-	0	0	TRPC4 sel inh 2=0;TRPC4 spec=0;HEK293 MPD ctr 2-1=0;HEK293 MPD ctr-1=0
Nc1nc2ccccc2n1CCOc1ccc(Br)cc1	0	0	0	0	0	-	-	-	-	-	-
Fc1ccc(CNC(=S)NC2CCCC2)cc1	0	0	0	0	0	-	-	-	-	-	-
Cc1cc(N2CCOCC2)ccc1/C=C\[N+](=O)[O-]	0	0	15	0	0	260%	0	32%	0	0	79%
COc1cc(/C=C2\C(=O)ON=C2c2ccccc2)cc(Br)c1O	0	0	16	0	0	906%	0	74%	0	0	148%
O=c1[nH]c2ccccc2n2c(=S)[nH]nc12	0	0	0	0	0	-	-	-	-	-	-
CN1CCN(c2ccc(S(=O)(=O)N3CCOCC3)cc2)CC1	0	0	0	0	0	-	-	-	-	-	-
Fc1ccc(Cn2nnc3ccccc32)cc1	-7.9	0	0	0	0	-	-	-	-	0	0	TRPC4 sel inh 2=0;TRPC4 spec=0;HEK293 MPD ctr 2-1=0;HEK293 MPD ctr-1=-0.6%
CCC(=O)N/N=C/c1ccc(-c2ccc([N+](=O)[O-])cc2)o1	0	0	0	0	0	-	-	-	-	-	-
COc1ccc(Nc2nc(N)c3ccccc3n2)c(OC)c1	-10	0	0	-7	0	-202.5%	85.5%	-41.5%	92.0%	90.5%	0
CCCc1cc(=O)oc2c(C)c(OCC(=O)NCCCn3ccnc3)ccc12	-5.8	0	0	0	0	-136%	0	-20%	0	0	0
NC(=O)C1CC(=O)N(c2ccc(OCc3ccccc3Cl)cc2)C1 (stereo not given)	0	0	0	0	0	-	-	-	-	-	-
Cc1ccc(C)c(N(CC(=O)NCc2ccco2)C(=O)CNS(=O)(=O)c2ccccc2)c1	0	0	0	0	0	-	-	-	-	-	-
O=C(CC(c1ccccc1O)N1CCCCC1)N1CCCCC1 (stereo not given)	-9.7	0	0	0	0	-	-	-	-	63%	-	TRPC4 sel inh 2=0;TRPC4 spec=3.6%;HEK293 MPD ctr 2-1=0;HEK293 MPD ctr-1=4.8%
Cc1cccc(N2CC(O)(c3cccs3)[N+]3=C2CCCC3)c1 (stereo not given)	0	0	0	0	0	-	-	-	-	-	-
CC(=O)N1CCc2ccc(S(=O)(=O)N3CCN(C)CC3)cc21	-5.1	0	0	0	0	123%	0	40%	0	0	-
Cc1cccc(NC(=O)CS(=O)CC(=O)Nc2cnc3ccccc3c2)c1C (stereo not given)	0	0	0	0	0	-	-	-	-	-	-
CNC(=S)N/N=C(\C)c1ccccc1	0	0	0	0	0	-	-	-	-	-	-
O=[N+]([O-])c1cccc(OCCN2CCC(Cc3ccccc3)CC2)c1	-8.4	0	0	0	0	-	-	-	-	61%	0	TRPC4 sel inh 2=33%;TRPC4 spec=0;HEK293 MPD ctr 2-1=0;HEK293 MPD ctr-1=0
CCN(CC)CC(O)COc1ccc2c(c1)c(C(C)=O)c(C)n2-c1ccccc1 (stereo not given)	-5.5	0	0	0	0	0	0	0	74%	50%	0
